Laboratory results: publication PMC7711931 (ACS Omega, 2020)

Columns and labels:
TR4-LBD [1] = target: T1, TR4-LBD (Homo sapiens, UniProt P49116); assay: SPRi assay: binding of TR4-LBD to the immobilized FDA-approved drug library
T1 sequence (P49116 341-583 limits assumed): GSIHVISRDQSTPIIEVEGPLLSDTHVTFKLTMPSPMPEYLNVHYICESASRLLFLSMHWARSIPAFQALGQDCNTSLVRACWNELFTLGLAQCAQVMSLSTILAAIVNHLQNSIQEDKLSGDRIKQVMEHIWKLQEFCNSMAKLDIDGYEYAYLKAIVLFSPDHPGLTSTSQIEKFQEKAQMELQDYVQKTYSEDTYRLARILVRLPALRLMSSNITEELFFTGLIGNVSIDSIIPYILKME

TR4 = target: T2, TR4 (Homo sapiens, UniProt P49116); assay: Dual-luciferase reporter assay of TR4 transactivation; format: cell-based; conditions: for Luciferase activity (TR4 transactivation), validation of the reporter system: 293T cells cotransfected with pGLO-TR4RE-Dluc and TR4 (Figure 2B); for Effect on TR4 transactivation: 10 μM, 24 h, 293T cells, DMSO negative control (Figure 3A); for Effect on TR4 transactivation in the presence of ATRA: drug 10 μM, ATRA 20 μM (Figure 3E)
T2 sequence (P49116 1-596): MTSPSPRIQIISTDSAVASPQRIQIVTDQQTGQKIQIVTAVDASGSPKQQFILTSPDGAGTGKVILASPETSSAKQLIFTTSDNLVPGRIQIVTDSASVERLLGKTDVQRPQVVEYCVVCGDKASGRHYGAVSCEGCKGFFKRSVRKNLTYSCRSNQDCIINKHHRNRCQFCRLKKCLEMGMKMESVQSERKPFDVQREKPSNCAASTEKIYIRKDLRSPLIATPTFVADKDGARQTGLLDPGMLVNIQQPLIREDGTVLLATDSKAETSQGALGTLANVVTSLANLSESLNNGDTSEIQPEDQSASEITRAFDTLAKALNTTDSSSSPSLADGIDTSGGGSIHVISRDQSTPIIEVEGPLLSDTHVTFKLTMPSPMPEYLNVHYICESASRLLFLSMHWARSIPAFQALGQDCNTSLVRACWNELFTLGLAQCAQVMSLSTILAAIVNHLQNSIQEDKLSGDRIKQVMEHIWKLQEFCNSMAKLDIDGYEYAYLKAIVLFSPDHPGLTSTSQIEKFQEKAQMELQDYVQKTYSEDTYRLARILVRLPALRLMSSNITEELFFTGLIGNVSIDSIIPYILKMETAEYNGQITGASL
Method in brief: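 TR4RE-TK-firefly luciferase cassette from pGL3-(DR)3-TK subcloned into pmirGLO, giving a dual-luciferase reporter. Cells were cotransfected with reporter and TR4 expression plasmid for 24 h, then exposed to test compound for another 24 h: 10 μM for screening or a dose range for curves, with DMSO as negative control. Some arms included ATRA 20 μM. Luciferase was read with a dual-luciferase kit. Means of three independent experiments.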

NQO2 = conditions: read-out: IC50, NQO2 inhibition; cited from earlier work
TR4-LBD [2] = target: T1, TR4-LBD; assay: Circular dichroism spectra of TR4-LBD with or without drug; conditions: TR4-LBD 0.2 mg/mL, drug 20 μM, 5 mM phosphate buffer pH 7.4
Method in brief: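 TR4 ligand-binding domain was expressed in E. coli BL21(DE3) with an N-terminal His6-SUMO tag, purified on His-tag resin, cleaved with SUMO protease, and collected in the flow-through of a second His-tag step. It was desalted into 5 mM phosphate buffer and quantified by BCA. Spectra of protein with or without test compound were recorded in a 0.5 cm path-length cell.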

| Kd (TR4-LBD [1]) [nM] | Luciferase activity (TR4 transactivation), validation of the reporter system (TR4) | EC50 (TR4) [nM] | CD characteristic peak for the β-sheet at 216 nm (TR4-LBD [2]) | Effect on TR4 transactivation (TR4) | CD characteristic peak for α-helix at 208 nm (TR4-LBD [2]) | Efficiency relative to ATRA (EC50 ratio) (TR4; genistein EC50 2.42 μM vs ATRA 23.8 μM) | Structure (SMILES) | IC50 (NQO2) [nM] | Effect on TR4 transactivation in the presence of ATRA (TR4) |
| --- | --- | --- | --- | --- | --- | --- | --- | --- | --- |
| 100000 | elevated | – | – | – | – | – | CC1=C(/C=C/C(C)=C/C=C/C(C)=C/C(=O)O)C(C)(C)CCC1 [ATRA, all-trans-retinoic acid] | – | – |
| 84.8 | suppressed | 37500 | – | – | – | – | C=C(c1ccc(C(=O)O)cc1)c1cc2c(cc1C)C(C)(C)CCC2(C)C [bexarotene] | – | – |
| – | – | 1050 | significantly reduced | most potent inhibitor | – | – | Cc1cn(-c2cc(NC(=O)c3ccc(C)c(Nc4nccc(-c5cccnc5)n4)c3)cc(C(F)(F)F)c2)cn1 [Nilotinib (AMN-107)] | 1800 | almost blocked the activation of TR4 by ATRA |
| – | – | 2420 | – | most potent activator | significantly increased | approximately 10 times | O=c1c(-c2ccc(O)cc2)coc2cc(O)cc(O)c12 [Genistein] | – | equivalent to that of genistein single treatment |
